Published values of several laboratories.
Read-out: enzyme activity
Action: inhibitor
rep main protease: Replicase polyprotein 1ab, main protease (rep, Severe acute respiratory syndrome coronavirus 2, UniProt P0DTD1)
rep papain-like protease: Replicase polyprotein 1ab, papain-like protease (rep, Severe acute respiratory syndrome coronavirus 2, UniProt P0DTD1)

O=c1[nH]c(CCl)nc2sc3c(c12)CCCC3 — inhibition (rep main protease; 20 µM): 29.2%
COc1cc2ccc(=O)oc2cc1O — inhibition (rep main protease; fluorescence; 10 µM; pH 7.2): 61%
O=c1c(O)c(-c2ccc(O)cc2)oc2cc(O)cc(O)c12 — inhibition (rep main protease; FRET; 10 µM; 10 min): 45%
CN1CCc2cccc3c2[C@H]1Cc1ccc(O)c(O)c1-3 — inhibition (rep main protease; 20 µM): -23%
CCC(=O)Oc1cccc2c1C(=O)C=CC2=O — inhibition (rep main protease; 10 µM): 102%
Cc1cc(NC(=O)c2cc3c(=O)n4cccc(C)c4nc3n2C)ccc1Br — inhibition (rep main protease; 1 µM): 14%
COc1ccc2nc(Cl)c(/C=N/c3ccc(-c4nc5ccccc5[nH]4)cc3)cc2c1 — inhibition (rep papain-like protease; 10 µM): 2.1%
O=C(O)c1cc(O)c2c(c1)[C@H]([C@H]1c3cc(C(=O)O)cc(O)c3C(=O)c3c(O[C@@H]4O[C@H](CO)[C@@H](O)[C@H](O)[C@H]4O)cccc31)c1cccc(O[C@@H]3O[C@H](CO)[C@@H](O)[C@H](O)[C@H]3O)c1C2=O — inhibition (rep main protease; 20 µM): 100%
CC(C)C[C@H](NC(=O)OCc1ccccc1)C(=O)N(C)N(C#N)CCC(N)=O — inhibition (rep main protease; fluorescence; 50 µM; pH 7.2): 100%
O=C(O)c1ccc(O)c(O)c1 — inhibition (rep main protease; FRET; 10 µM; 10 min): < 25%
CC1=C2CC(C(=O)N[C@@H]3CN(C(=O)c4cc5ccccc5o4)Cc4nccn4C3)=CN=C2NN1 — inhibition (rep main protease; 5 µM): 11.3%
C[C@@H]1O[C@@H](OC[C@H]2O[C@@H](OCCc3ccc(O)c(O)c3)[C@H](OC(=O)/C=C/c3ccc(O)c(O)c3)[C@@H](O)[C@@H]2O)[C@H](O)[C@H](O)[C@H]1O — inhibition (rep main protease; 100 µM): 99.3%
Cc1cc(OCc2ccccc2)c2c(c1)C(=O)C=CC2=O — inhibition (rep main protease; 10 µM): 96.4%
C[C@@H]1O[C@@H](O[C@@H]2[C@@H](O)[C@H](OCCc3ccc(O)c(O)c3)O[C@H](CO)[C@H]2OC(=O)/C=C/c2ccc(O)c(O)c2)[C@H](O)[C@H](O)[C@H]1O — inhibition (rep main protease; 100 µM): 97%
O=C1C=C(O)C(=O)c2ccccc21 — inhibition (rep main protease; 10 µM): -1.7%
Cc1cccn2c(=O)c3cc(C(=O)Nc4ccc(N(C)C)cc4)n(C)c3nc12 — inhibition (rep main protease; 100 µM): 33%
COc1cc(O)c2c(c1)OC/C(=C\c1ccc(O)cc1)C2=O — inhibition (rep main protease; 20 µM): 16.7%
COc1ccc(OC)c2c1C(=O)C=CC2=O — inhibition (rep main protease; 0.1 µM): 8.9%
O=C(/C=C/c1ccc(O)c(O)c1)OC1CC(OC(=O)/C=C/c2ccc(O)c(O)c2)(C(=O)O)CC(O)C1O (stereo not drawn) — inhibition (rep main protease; 100 µM): 87.3%
O=c1n(-c2ccc(F)cc2)nc2n1CCCN2 — inhibition (rep main protease; 20 µM): 10.2%
O=C(/C=C/c1ccc2ncccc2c1)N1CCC[C@@]2(CCN(C(=O)c3cc(=O)[nH]c(=O)[nH]3)C2)C1 — inhibition (rep main protease; 5 µM): 18%
Clc1nc2ccccc2cc1/C=N\c1ccc(Br)nc1 — inhibition (rep papain-like protease; 100 µM): 6.2%
O=C(O)[C@H]1O[C@@H](Oc2cc3oc(-c4ccccc4)cc(=O)c3c(O)c2O)[C@H](O)[C@@H](O)[C@@H]1O — inhibition (rep main protease; 100 µM): 97.6%
CCOC(=O)COc1cc(C)cc2c1C(=O)C=CC2=O — inhibition (rep main protease; 10 µM): 97.5%
O=c1cc(-c2ccc(O)cc2)oc2cc(O)c(O)c(O)c12 — inhibition (rep main protease; 100 µM): 102%
Cn1c(C(=O)Nc2ccc3c(c2)OCCO3)cc2c(=O)n3ccccc3nc21 — inhibition (rep main protease; 1 µM): 31%
CC1(C)C=Cc2c(ccc3c2OC[C@@H](c2ccc(O)cc2O)C3)O1 — inhibition (rep main protease; 8 µM): 17.4%
COc1cc(C)cc2c1C(=O)C=CC2=O — inhibition (rep main protease; 1 µM): 75.6%
Cn1c(C(=O)Nc2ccc(Cl)cc2)cc2c(=O)n3ccccc3nc21 — inhibition (rep main protease; 10 µM): 14%
O=c1cc(-c2ccccc2)oc2cc(O)c(O)c(O)c12 — inhibition (rep main protease; 10 µM): 87%
O=C1C=CC(=O)c2ccccc21 — inhibition (rep main protease; 0.1 µM): 25%
C/N=c1\nc(-c2ccccc2)n(-c2ccccc2)s1 — inhibition (rep main protease; 0.1 µM): 16.4%
O=C(CSc1nnc2c(n1)[nH]c1ccccc12)Nc1cccc(S(=O)(=O)N2CCOCC2)c1 — inhibition (rep main protease; 100 µg/mL): 0%
Oc1ccc(/C=C/c2cc(O)cc(O)c2)cc1 — inhibition (rep main protease; FRET; 10 µM; 10 min): > 50%
CC(=O)Nc1ccc(-c2cnc(/N=C\c3cc4ccccc4nc3Cl)s2)cc1 — inhibition (rep papain-like protease; 100 µM): 97.2%
Cc1ncc(/C=C\C(=O)NC[C@@H]2CC3(CCC3)CN2C(=O)[C@@H]2CC(=O)NC(=O)N2)c(=O)[nH]1 — inhibition (rep main protease; 5 µM): 16.1%
CC(=O)Nc1ccc(C2NN=C(c3ccc(C(F)(F)F)cn3)N2)cc1 (stereo not drawn) — inhibition (rep main protease; 20 µM): 4.63%
Cc1ccc(NC(=O)c2cc3c(=O)n4cccc(C)c4nc3n2C)cc1Cl — inhibition (rep main protease; 10 µM): 16%
COCOc1cc(C)cc2c1C(=O)C=CC2=O — inhibition (rep main protease; 10 µM): 79.6%
COc1cc(C[C@@H](C)[C@@H](C)Cc2ccc(O)c(OC)c2)ccc1O — inhibition (rep papain-like protease; FRET; 8 µM): 56.4%
CCc1ccc(NC(=O)c2cc3c(=O)n4ccccc4nc3n2C)cc1 — inhibition (rep main protease; 1 mM): 76%
O=c1c(O)c(-c2ccc(O)cc2)oc2cc(O)cc(O)c12 — inhibition (rep main protease; 20 µM): 12%
O=C(/C=C/c1ccc(O)c(O)c1)O[C@@H]1C[C@](O)(C(=O)O)C[C@@H](O)[C@H]1O — inhibition (rep main protease; FRET; 10 µM; 10 min): < 25%
Cc1ccc2nc(Cl)c(C=Nc3cc(Br)ccn3)cc2c1 — inhibition (rep papain-like protease; 10 µM): 4.6%
O=C(Oc1cncc(Br)c1)c1cccc2[nH]ccc12 — inhibition (rep main protease; fluorescence; 10 µM; pH 7.2): 100%
COc1cc(O)c2c(=O)c(O)c(-c3ccc(O)c(O)c3)oc2c1 — inhibition (rep main protease; 20 µM): 52%
COc1cc([C@H]2OC[C@H]3[C@@H]2CO[C@H]3c2ccc(OC)c(OC)c2)ccc1O — inhibition (rep main protease; 100 µM): 11.4%
Cn1c(=O)n(C)c2cc(CNc3ccc4c(c3)OCO4)ccc21 — inhibition (rep main protease; 20 µM): 22.3%
N=C(N)c1ccc2cc(OC(=O)c3ccc(N=C(N)N)cc3)ccc2c1 — inhibition (rep main protease; 10 µM): 13%
O=c1c(O)c(-c2cc(O)c(O)c(O)c2)oc2cc(O)ccc12 — inhibition (rep main protease; 10 µM): 62.5%
CC[C@H](NC(=O)OCc1ccccc1)C(=O)N[C@H](C(=O)N[C@@H](CC(C)C)C(=O)N(C)N(C#N)CCC(N)=O)C(C)(C)C — inhibition (rep main protease; fluorescence; 50 µM; pH 7.2): 100%
